The IC50 is the midpoint of a concentration-inhibition curve. Higher therefore signals a need for much substance. The EC50 is the concentration giving half of the maximal effect.

Where only a bound is given, the exact number is not on record here.

The record followed here is ChEMBL document CHEMBL4382192, “Discovery of a potent dual ALK and EGFR T790M inhibitor” (Eur J Med Chem, 2017).

In series [1] the target is ALK tyrosine kinase receptor (Homo sapiens, UniProt Q9UM73). The series is described as follows: Inhibition of GST-tagged human ALK cytoplasmic domain (1058 to 1620 residues) expressed in baculovirus expression system using Poly G:T (4:1) as substrate after 30 mins by Z-LYTE assay.
Series [2] concerns BaF3. The series is described as follows: Antiproliferative activity against mouse BAF3 cells assessed as reduction in cell viability after 72 hrs by MTS assay. The class given is cell-based. The note with it: BaF3, 72 h.
Series [3] concerns the target CYP3A4 (Homo sapiens, UniProt P08684). The series is described as follows: Residual activity of CYP3A4 in human liver microsomes at 10 uM using midazolam 1-hydroxylase as substrate preincubated for 5 mins followed by NADPH addition measured after 15 mins by LC/MS/MS analysis relative to control. The note with it: probe midazolam (1-hydroxylation). In general terms: Liver microsomes are vesicles of endoplasmic reticulum, rich in cytochrome P450 enzymes.

The target in series [4] is CYP2C9 (Homo sapiens, UniProt P11712). The series is described as follows: Residual activity of CYP2C9 in human liver microsomes at 10 uM using tolbutamide 4-hydroxylase as substrate preincubated for 5 mins followed by NADPH addition measured after 15 mins by LC/MS/MS analysis relative to control. The note with it: probe tolbutamide (4-hydroxylation).
Series [5] in a line: Metabolic stability in mouse liver microsomes assessed as parent compound remaining at 1 uM after 30 mins in presence of NADPH by LC/MS/MS analysis. It is filed as ADME, Microsome. The note with it: read-out: Stability. Put shortly: (§1)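 Compound at 1 μM final with 0.5 mg/mL microsomal protein in 100 mM phosphate buffer pH 7.4 at 37 °C, started by adding an NADPH-regenerating system. Reactions were quenched with cold acetonitrile at 0 and 30 min and spun down. Supernatant was analysed by LC-MS/MS. The 0-min sample, quenched before NADPH addition, was set as 100%, and percent parent remaining came from peak areas.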

For series [6], the target named is CYP2D6 (Homo sapiens, UniProt P10635). The series is described as follows: Residual activity of CYP2D6 in human liver microsomes at 10 uM using dextromethorphan O-demethylase as substrate preincubated for 5 mins followed by NADPH addition measured after 15 mins by LC/MS/MS analysis relative to control. The note with it: probe dextromethorphan (O-demethylation).
Series [7] concerns the target CYP2C19 (Homo sapiens, UniProt P33261). The series is described as follows: Residual activity of CYP2C19 in human liver microsomes at 10 uM using S-mephenytoin 4-hydroxylase as substrate preincubated for 5 mins followed by NADPH addition measured after 15 mins by LC/MS/MS analysis relative to control. The note with it: probe S-mephenytoin (4-hydroxylation).
Series [8] is described as follows: Metabolic stability in rat liver microsomes assessed as parent compound remaining at 1 uM after 30 mins in presence of NADPH by LC/MS/MS analysis. It is filed as ADME, Microsome. The note with it: read-out: Stability. Put shortly: as §1
For series [9], the target named is T1, CYP1A2 (Homo sapiens, UniProt P05177).
T1 sequence (P05177 whole entry): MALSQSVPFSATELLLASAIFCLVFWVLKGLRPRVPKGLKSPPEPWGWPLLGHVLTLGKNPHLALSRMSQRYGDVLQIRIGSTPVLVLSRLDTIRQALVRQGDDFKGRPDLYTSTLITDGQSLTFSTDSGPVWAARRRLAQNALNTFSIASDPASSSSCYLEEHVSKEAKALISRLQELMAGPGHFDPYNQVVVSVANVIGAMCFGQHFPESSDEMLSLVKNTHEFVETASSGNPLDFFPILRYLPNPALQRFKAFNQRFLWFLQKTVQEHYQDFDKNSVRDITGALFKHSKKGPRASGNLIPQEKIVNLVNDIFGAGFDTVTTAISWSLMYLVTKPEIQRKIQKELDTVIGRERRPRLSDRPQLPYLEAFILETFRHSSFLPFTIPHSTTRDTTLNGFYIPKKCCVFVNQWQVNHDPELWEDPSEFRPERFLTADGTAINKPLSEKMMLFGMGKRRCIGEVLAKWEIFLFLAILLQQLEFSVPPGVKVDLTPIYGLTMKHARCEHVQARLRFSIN
The series is described as follows: Residual activity of CYP1A2 in human liver microsomes at 10 uM using phenacetin O-deethylase as substrate preincubated for 5 mins followed by NADPH addition measured after 15 mins by LC/MS/MS analysis relative to control. The note with it: probe phenacetin (O-deethylation).

Series [10] can be described thus: Metabolic stability in human liver microsomes assessed as parent compound remaining at 1 uM after 30 mins in presence of NADPH by LC/MS/MS analysis. It is filed as ADME, Microsome. The note with it: read-out: Stability. Put shortly:
as §1

Series [11] is described as follows: Metabolic stability in dog liver microsomes assessed as parent compound remaining at 1 uM after 30 mins in presence of NADPH by LC/MS/MS analysis. The class given is ADME, Canis lupus familiaris, Microsome. The note with it: read-out: Stability. Put shortly: as §1

ALK tyrosine kinase receptor, sequence (Q9UM73 whole entry, the tested form may be a part): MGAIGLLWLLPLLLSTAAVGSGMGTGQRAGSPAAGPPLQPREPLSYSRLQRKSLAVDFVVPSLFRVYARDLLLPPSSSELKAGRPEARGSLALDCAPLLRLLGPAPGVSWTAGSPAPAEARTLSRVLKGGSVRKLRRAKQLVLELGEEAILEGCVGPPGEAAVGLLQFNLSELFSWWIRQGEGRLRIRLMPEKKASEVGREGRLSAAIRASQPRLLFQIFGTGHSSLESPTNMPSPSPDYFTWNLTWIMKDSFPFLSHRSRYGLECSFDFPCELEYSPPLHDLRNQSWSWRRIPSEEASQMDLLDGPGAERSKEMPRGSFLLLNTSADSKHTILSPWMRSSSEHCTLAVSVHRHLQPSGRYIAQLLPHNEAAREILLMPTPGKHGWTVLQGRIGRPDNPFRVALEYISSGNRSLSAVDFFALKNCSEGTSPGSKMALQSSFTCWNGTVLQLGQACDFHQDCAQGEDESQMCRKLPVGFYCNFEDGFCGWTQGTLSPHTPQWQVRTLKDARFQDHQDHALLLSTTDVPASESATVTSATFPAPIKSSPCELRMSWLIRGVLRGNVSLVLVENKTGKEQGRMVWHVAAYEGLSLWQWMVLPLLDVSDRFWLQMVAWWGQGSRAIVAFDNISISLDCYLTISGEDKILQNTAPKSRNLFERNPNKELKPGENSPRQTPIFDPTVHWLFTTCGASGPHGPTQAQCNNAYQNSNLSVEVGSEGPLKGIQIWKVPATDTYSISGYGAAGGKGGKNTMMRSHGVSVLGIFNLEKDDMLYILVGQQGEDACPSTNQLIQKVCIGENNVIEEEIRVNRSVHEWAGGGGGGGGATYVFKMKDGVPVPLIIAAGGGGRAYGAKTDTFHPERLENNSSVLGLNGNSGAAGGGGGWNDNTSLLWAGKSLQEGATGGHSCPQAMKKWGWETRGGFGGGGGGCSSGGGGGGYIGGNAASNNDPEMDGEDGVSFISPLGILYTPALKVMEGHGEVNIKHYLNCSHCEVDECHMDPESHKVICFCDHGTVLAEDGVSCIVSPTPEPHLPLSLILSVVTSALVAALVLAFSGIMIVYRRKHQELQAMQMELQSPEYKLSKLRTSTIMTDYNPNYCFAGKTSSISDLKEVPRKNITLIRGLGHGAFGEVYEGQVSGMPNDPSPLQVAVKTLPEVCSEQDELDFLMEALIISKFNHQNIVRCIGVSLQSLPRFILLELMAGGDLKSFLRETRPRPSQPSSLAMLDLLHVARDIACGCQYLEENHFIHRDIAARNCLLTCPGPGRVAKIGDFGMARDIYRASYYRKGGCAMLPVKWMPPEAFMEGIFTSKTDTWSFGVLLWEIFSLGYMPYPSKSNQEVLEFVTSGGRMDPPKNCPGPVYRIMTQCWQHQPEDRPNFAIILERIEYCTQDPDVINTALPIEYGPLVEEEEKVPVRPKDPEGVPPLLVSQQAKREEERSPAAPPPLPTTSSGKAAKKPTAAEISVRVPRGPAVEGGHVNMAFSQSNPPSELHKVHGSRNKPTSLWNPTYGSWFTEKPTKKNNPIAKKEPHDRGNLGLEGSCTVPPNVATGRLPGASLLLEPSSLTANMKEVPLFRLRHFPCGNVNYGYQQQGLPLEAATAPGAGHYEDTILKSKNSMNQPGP
CYP2C19, sequence (P33261 whole entry): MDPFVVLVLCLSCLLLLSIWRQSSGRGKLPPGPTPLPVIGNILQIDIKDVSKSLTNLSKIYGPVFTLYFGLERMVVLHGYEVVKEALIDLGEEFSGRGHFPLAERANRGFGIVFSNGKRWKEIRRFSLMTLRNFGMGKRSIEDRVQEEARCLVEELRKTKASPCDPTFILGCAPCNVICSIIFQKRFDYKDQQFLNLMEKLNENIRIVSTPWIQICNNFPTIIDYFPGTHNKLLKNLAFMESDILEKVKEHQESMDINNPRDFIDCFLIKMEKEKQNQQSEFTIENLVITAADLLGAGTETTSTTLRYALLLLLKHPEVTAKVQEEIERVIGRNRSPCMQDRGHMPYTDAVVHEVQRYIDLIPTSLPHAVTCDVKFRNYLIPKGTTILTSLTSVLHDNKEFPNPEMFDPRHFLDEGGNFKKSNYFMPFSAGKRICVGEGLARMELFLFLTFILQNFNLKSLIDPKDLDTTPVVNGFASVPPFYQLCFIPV
CYP3A4, sequence (P08684 whole entry): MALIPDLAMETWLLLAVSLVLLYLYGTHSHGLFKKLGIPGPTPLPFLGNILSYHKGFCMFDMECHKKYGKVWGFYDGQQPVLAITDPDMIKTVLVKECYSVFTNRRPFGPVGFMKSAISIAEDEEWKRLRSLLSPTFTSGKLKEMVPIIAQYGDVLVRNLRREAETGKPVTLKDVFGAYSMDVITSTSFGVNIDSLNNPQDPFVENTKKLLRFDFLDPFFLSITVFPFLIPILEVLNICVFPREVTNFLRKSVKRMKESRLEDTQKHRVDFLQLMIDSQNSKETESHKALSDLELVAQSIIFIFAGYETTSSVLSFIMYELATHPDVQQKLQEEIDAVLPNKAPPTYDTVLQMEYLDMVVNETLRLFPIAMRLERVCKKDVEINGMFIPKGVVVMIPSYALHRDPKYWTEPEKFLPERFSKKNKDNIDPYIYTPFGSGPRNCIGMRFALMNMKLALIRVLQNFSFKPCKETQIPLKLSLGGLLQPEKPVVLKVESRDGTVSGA
CYP2D6, sequence (P10635 whole entry): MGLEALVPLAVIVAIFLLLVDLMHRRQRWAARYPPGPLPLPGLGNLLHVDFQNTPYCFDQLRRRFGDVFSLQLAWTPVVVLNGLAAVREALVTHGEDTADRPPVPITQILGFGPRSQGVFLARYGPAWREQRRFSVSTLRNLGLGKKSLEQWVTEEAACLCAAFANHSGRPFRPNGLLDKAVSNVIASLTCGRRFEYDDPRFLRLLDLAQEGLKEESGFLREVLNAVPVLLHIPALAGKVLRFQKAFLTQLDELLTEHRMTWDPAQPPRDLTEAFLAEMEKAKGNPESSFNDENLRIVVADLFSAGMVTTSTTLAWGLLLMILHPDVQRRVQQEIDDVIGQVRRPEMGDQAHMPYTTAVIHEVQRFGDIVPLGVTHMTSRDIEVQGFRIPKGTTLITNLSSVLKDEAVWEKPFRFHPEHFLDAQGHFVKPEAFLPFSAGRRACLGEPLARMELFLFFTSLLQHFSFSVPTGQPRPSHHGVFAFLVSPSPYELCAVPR
CYP2C9, sequence (P11712 whole entry): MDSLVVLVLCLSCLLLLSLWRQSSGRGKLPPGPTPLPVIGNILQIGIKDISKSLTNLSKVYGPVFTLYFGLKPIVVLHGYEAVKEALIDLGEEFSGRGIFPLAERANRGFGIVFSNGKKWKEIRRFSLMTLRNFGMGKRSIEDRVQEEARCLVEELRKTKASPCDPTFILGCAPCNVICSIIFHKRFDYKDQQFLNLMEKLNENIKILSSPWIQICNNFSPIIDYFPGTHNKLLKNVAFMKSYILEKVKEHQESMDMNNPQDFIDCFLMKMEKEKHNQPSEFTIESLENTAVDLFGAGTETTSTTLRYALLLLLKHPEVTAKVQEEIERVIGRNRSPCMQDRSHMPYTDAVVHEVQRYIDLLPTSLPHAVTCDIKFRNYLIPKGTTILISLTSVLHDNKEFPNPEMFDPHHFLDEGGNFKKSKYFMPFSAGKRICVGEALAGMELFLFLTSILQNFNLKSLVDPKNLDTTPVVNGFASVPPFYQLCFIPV

Consider `C=CC(=O)Nc1cc(Nc2nccc(-c3cn(C)c4ccccc34)n2)c(OC)cc1N(C)CCN(C)C` [OSIMERTINIB], for which, in series [1], half-maximal inhibition (IC50) required 0.177 µM. Further, in [2], the half-maximal effective concentration (EC50) was more than 5 µM.

For the compound `C=CC(=O)Nc1cc(Nc2nccc(Nc3ccccc3S(=O)(=O)C(C)C)n2)c(OC)cc1N(C)CCN(C)C`, the Activity at […], 10 µM in series [3] turned out to be 40%; in series [4], 90%; in series [6], 67%; in series [7] it was 87%; in series [9], 80%. The remaining at 0.5 h, 1 µM worked out at 8% in series [5], 22% in series [8], 5% in [10] and 48% in [11]. Moreover, the EC50 in series [2] was more than 5 µM.

As to `C=CC(=O)Nc1cc(Nc2ncc(Cl)c(Nc3ccccc3S(=O)(=O)N(C)C)n2)c(OC)cc1N(C)CCN(C)C`, the Activity at […], 10 µM in series [3] came to 39%; in [4], 59%; in [6] it was 88%; in [7], 75%; in series [9], 87%. In addition, the remaining at 0.5 h, 1 µM in [5] is 23%; in [8] it was 13%; in series [10], 11%; in series [11] it was 31%.

Regarding `Cc1cc(Nc2ncc(Cl)c(Nc3ccccc3S(=O)(=O)C(C)C)n2)c(OC(C)C)cc1C1CCNCC1` [CERITINIB], in series [2], the concentration giving a half-maximal response (EC50) was more than 5 µM.

For the compound `C=CC(=O)Nc1cc(Nc2nccc(Nc3ccccc3P(C)(C)=O)n2)c(OC)cc1N(C)CCN(C)C`, the Activity at […], 10 µM in series [3] was 89%; in series [4], 90%; in series [6], 87%; in series [7], more than 100%; in [9], 84%. In series [1], inhibition was half-maximal at 0.695 µM (IC50). For the same compound, the remaining at 0.5 h, 1 µM was determined as 76% in series [5], 78% in [8], 70% in series [10] and 73% in [11]. Besides, the EC50 in series [2] is more than 5 µM.

Consider `C=CC(=O)Nc1cc(Nc2nccc(Nc3ccccc3S(=O)(=O)N(C)C)n2)c(OC)cc1N(C)CCN(C)C`, for which the Activity at […], 10 µM was 56% in [3]; 88% in series [4]; 79% in [6]; 85% in series [7]; 82% in [9]. Also, the remaining at 0.5 h, 1 µM in series [5] turned out to be 5%; in series [8], 6%; in series [10], 10%; in [11] it was 50%. Further, the EC50 in series [2] was more than 5 µM.

Consider `C=CC(=O)Nc1cc(Nc2ncc(Cl)c(Nc3ccccc3P(C)(C)=O)n2)c(OC)cc1N(C)CCN(C)C`, for which the Activity at […], 10 µM in series [3] was 91%; in series [4], more than 100%; in series [6], 85%; in series [7] it was 98%; in series [9] it was 93%. In addition, the remaining at 0.5 h, 1 µM is 66% in series [5], 76% in series [8], 61% in series [10] and 77% in series [11]. In [2], the 50% effective concentration (EC50) is more than 5 µM.

Take `C=CC(=O)Nc1cc(Nc2ncc(I)c(Nc3ccccc3S(=O)(=O)N(C)C)n2)c(OC)cc1N(C)CCN(C)C`: the Activity at […], 10 µM in [3] was 54%; in series [4] it was 85%; in series [6], 93%; in series [7], 67%; in [9], 79%. Besides, the remaining at 0.5 h, 1 µM in series [5] came to 12%; in series [8], 12%; in series [10], 13%; in [11], 35%.

Consider `C=CC(=O)Nc1cc(Nc2ncc(F)c(Nc3ccccc3S(=O)(=O)C(C)C)n2)c(OC)cc1N(C)CCN(C)C`, for which the Activity at […], 10 µM was found to be 51% in [3]; 94% in series [4]; 95% in [6]; 93% in series [7]; 91% in series [9]. Besides, the remaining at 0.5 h, 1 µM in [5] was 15%; in series [8] it was 11%; in [10], 26%; in series [11], 27%. Also, the EC50 in [2] is more than 5 µM.

As to `C=CC(=O)Nc1cc(Nc2ncc(I)c(Nc3ccccc3P(C)(C)=O)n2)c(OC)cc1N(C)CCN(C)C`, the Activity at […], 10 µM in [3] was 88%; in series [4], more than 100%; in [6], 80%; in series [7] it was 99%; in series [9], 91%. Further, the remaining at 0.5 h, 1 µM in series [5] is 57%; in [8], 81%; in series [10], 65%; in series [11] it was 93%. Also, the half-maximal effective concentration (EC50) in [2] was more than 5 µM.

Regarding `C=CC(=O)Nc1cc(Nc2ncc(F)c(Nc3ccccc3P(C)(C)=O)n2)c(OC)cc1N(C)CCN(C)C`, the Activity at […], 10 µM in series [3], in series [4], in series [6], in [7] and in series [9] was more than 100% in each case. For the same compound, the remaining at 0.5 h, 1 µM stood at 80% in series [5], 87% in [8], 84% in [10] and 87% in series [11]. Also, the EC50 in series [2] was more than 5 µM.

Consider `C=CC(=O)Nc1cc(Nc2ncc(I)c(Nc3ccccc3S(=O)(=O)C(C)C)n2)c(OC)cc1N(C)CCN(C)C`, for which the Activity at […], 10 µM was determined as 47% in series [3]; 88% in [4]; 82% in [6]; 86% in series [7]; 81% in [9]. Moreover, the remaining at 0.5 h, 1 µM in series [5] came out at 10%; in series [8], 14%; in series [10], 14%; in [11] it was 19%. Besides, in series [2], the concentration for a half-maximal effect (EC50) is more than 5 µM.

As for `C=CC(=O)Nc1cccc(Oc2nc(Nc3ccc(N4CCN(C)CC4)cc3OC)ncc2Cl)c1`, the 50% inhibitory concentration (IC50) in [1] was 0.99 µM. In addition, the EC50 in series [2] is more than 5 µM.

On to `C=CC(=O)Nc1cc(Nc2ncc(F)c(Nc3ccccc3S(=O)(=O)N(C)C)n2)c(OC)cc1N(C)CCN(C)C`, for which the Activity at […], 10 µM was 71% in [3]; 88% in [4]; more than 100% in [6]; 91% in series [7]; more than 100% in series [9]. The remaining at 0.5 h, 1 µM is 10% in series [5], 7% in series [8], 9% in [10] and 33% in series [11].
